Here are results for 27 variants from the RNAGym collection of RNA variant scans (doi:10.1101/gad.245936.114).

Fewer inactive variants are shown than the library holds.

To fix the notation:
B1: tRNA (parent)
chain: CUCUCGGUAGCCAAGUUGGUUUAAGGCGCAAGACUUUAAUUUAUCACUACGAAAUCUUGAGAUCGGGCGUUCGACUCGCCCCCGGGAGAUUUUUUCCUCGAGCAA

The data set covers variants of B1. Kind of data set: nonsense suppression (GFP-seq) (ratio to wild type); higher = more function; SUP4oc tRNA, yeast GFP reporter sort-seq. In outline: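 Raffinose/galactose medium with 80 mg/L adenine was used to grow yeast carrying genome-integrated tRNA variants (~3% random-mutation library), RFP, and a galactose-driven GFP ochre reporter. Cells went into GFP/RFP bins, which were Illumina-sequenced, and variants with ≥100 reads and ≥30 cells were scored. Nonsense suppression (GFPSEQ) is the per-bin median GFP/RFP weighted by estimated cell share and expressed relative to the unmutated parent tRNA.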
Take CUUUCGGGAGCCAAGUUGGUUUAAGGCGCAAGACUUUAAUUUAUCACUACGAAAUCUGGAGAUCGGGCGUUCGACUCGCACGCGGCAGAUUUUUUCCUCGAGCAA [C3U U8G U58G C80A C82G G86C]: the nonsense suppression was ≤ 0.026. Regarding CUUUCGGUAGCCAAGUUGGUUUAAGGCGCAAGACUUUAAUUUAUCACUACGAAAUCUUGAGAUCGGGCGUUCGACUGGCCCCCGGGAGAUUUUUUCCUCGAGCAA [C3U C77G], the nonsense suppression turned out to be 0.0323.

Take CUUUCGGUAGCCAAGUUGGUUUAAGGCGCAAGACUUUAAUUUAUCACUACGAACUCUUGAGAUCGGGCGUUCGACUCGCCCCCGGGAGAUUUUUUCCUCGAGCAA [C3U A54C]: the nonsense suppression worked out at 0.079.

For the variant CUUUUGGUAGCCAAGUUGGUUUAAGGCGCAAGACUUUAAUUUAUCACUACGAAAUCUUGAGAUCGGGCGUUCGACUCGCCCCCGGGAGAUUUUUUCCUCGAGCAA [C3U C5U], the nonsense suppression was determined as 0.158. Turning to CUUUCGGUAGCCAAGAUGGUUUAAGGCGCAAGACUUUAAUUUAUCACUACGAAAUCUUGAGAUCGGGCGUUCGACUCGCCCCCGGGAGAUUUUUUCCUCGAGCAA [C3U U16A], the nonsense suppression was 0.16.

With CUUUCGGUAGCCAAGGUGGUUUAAGGCGCAAGACUUUAAUUUAUCACUACGAAAUCUUGAGAUCGGGCGUUCGACUCGCCCCCGGGAGAUUUUUUCCUCGAGCAA [C3U U16G], the nonsense suppression was determined as 0.22.

For CUUUCGGUAGCCAAGUUGGUGUAAGGCGCAAGACUUUAAUUUAUCACUACGAAAUCUUGAGAUCGGGCGUUCGACUCGCCCCCGCGAGAUUUUUUCCUCGAGCAA [C3U U21G G85C], the nonsense suppression came to 0.417.

CUUCCGGUCGCCAAGUUGGUUUAAGGCGCAAGACUUUAAUUUAUCACUACGAAAUCUUGAGAUCGGGCGUUCGACUCGCCCCCGGGAGAUUUUUUCCUCGAGCAA [C3U U4C A9C]: the nonsense suppression came to 1.11. As for CUUUCGGUAGCUAAGUUGGUUUAAGGCGCAAGACUUUAAUUUAUCACUACGAAAUCUUGAGAUCGGGCGUUCGACUCGCCCCCGGGAGAUUUUUUCCUCGAGCAA [C3U C12U], the nonsense suppression stood at 0.039. In the case of CUUUCGGUAGCGAAGUUGGUUUAAGGCGCAAGACUUUAAUUUAUCACUACGAAAUCUUGAGAUCGGGCGUUCGACUCGCCCCCGGGAGAUUUUUUCCUCGAGCAA [C3U C12G], the nonsense suppression was ≤ 0.026.

As to CUUUCGGUAGCCAAGUUGGUUUAAGGCGCAAGACUUUAAUUUAUCACUACGAAAUCUUGAGAUCGGGCGUUCAACUCGCCCCCGGGAGAUUUUUUCCUCGAGCAA [C3U G73A], the nonsense suppression came to 0.0656. On to CUUUCGGUAGCCAAGUUGGAUUAAGACGCAAGACUUUAAUUUAUCACUACGAAAUCUUGAGAUCGGGCGUUCGACUCGCCCCCGGGAGAUUUUUUCCUCGAGCAA [C3U U20A G26A], for which the nonsense suppression is ≤ 0.026. For CUUUCGGUAGCCAAGUUGGUUUAAGGCGCAAGACUUUAAUUUAUCACUACGAAAUCUUGAGAUCGGGCGUUCGACUCCCCCCCGGGAGUUUUUUUCCUCGAGCAA [C3U G78C A89U], the nonsense suppression is ≤ 0.026. With CUUUCGGUAGCCAAGUUGGUUUAAGGCGCAAGACUUUAAUUUAUCACUACGAAAUCUUGAGAUCGGGCGUUCGACUCGCCUCCGGGAGAUUUUUUCCUCGAGCAA [C3U C81U], the nonsense suppression came out at 0.0941. Consider CUUUCGGUAGCCAAGUUGGUUUAAGGCGCAAGACUUUAAUUUAUCACUACGAAAUCUUGAGAUCGGGCGUUGGACUCGCCCCCGGGAGAUUUUUUCCUCGAGCAA [C3U C72G], for which the nonsense suppression was ≤ 0.026. Take CUUUCGGUAGCCAAGUUGGUUUAAGGCGCAAGACGUUAAUUUAUCACUACGAAAUCUUGAAAUCGGGCGUUCGACUCGCCCCCGGGAGAUUUUUUCCUCGAGCAA [C3U U35G G61A]: the nonsense suppression was ≤ 0.026. Consider CUUUCGGUACCCAAGUUGGUUUUAGGCGCAAGACUUUAAUUUAUCACUACGAAAUCUUGAGAUCGGGCGUUCGACUCGCCCCGGAGAGUUUUUUUCCUCGAGCAA [C3U G10C A23U C83G G85A A89U], for which the nonsense suppression is ≤ 0.026. Take CUUCGGUAGCCAAAGUAGGUUUAAGGCGCAAGACUUUAAUUUAUCACUACGAAAUCAUGAGAUCGGGCGUUCGACUCGCCCCCGGGAGAUUUUUUCCUCGAGCAA [C3U U4C C5G G7U U8A A9G G10C C12A U17A U57A]: the nonsense suppression is ≤ 0.026.

On to CUUUCGGUAGCCAAGUUGGGUUAAGGCGCAAGACUUUAAUUUAUCACUACGAAAUCUUGAGAUCGGGCGUUCGACUCGCCCCCGGGAGAUUUUUUCCUCGAGCAA [C3U U20G], for which the nonsense suppression was found to be 0.194. In the case of CUUUCUGUAGCCAAGUUGGUUUAAGGCGCAAGACUUUAAUUUAUCACUACGAAAUCUUGAGAUCGGGCGUUCGACUCGCCCCCGGGAGAUUUUUUCCUCGAGCAA [C3U G6U], the nonsense suppression amounted to 0.0343. Consider CUUUCGGUAGCCAAGUUGGUAUAAGGCGCAAGACUUUAAUUUAUCACUACGAAAUCUUGAGAUCGGGCGUUCGACUCGCCCCCGGGAGAUUUUUUCCUCGAGCAA [C3U U21A], for which the nonsense suppression was 0.196. On to CUUUCGGUAGCCAAGUUGGUGUAAGGCGCAAGACUUUAAUUUAUCACUACGAAAUCUUGAGAUCGGGCGUUCGACUCGCCCCCGGGAGAUUUUUUCCUCGAGCAA [C3U U21G], for which the nonsense suppression came to 0.137. For the variant CUUUCGGUAGCCAAGUUGGUUUAAGGCGCAAGACUUUAAUUUAUCACUACGAAAUCUUGAGAUCGGGCGUUCGACUCGCCCCCGAGAGAUUUUUUCCUCGAGCAA [C3U G85A], the nonsense suppression is 0.528.

For CUUUCGGGAGCCAAGUUGGUUUAAGGCGCAAGACUUUAAUUUAUCACUACGAAUUCUGGAGAUCGGGCGUUCGACUCGCCCCUGGGAGAUUUUUUCCUCGAGCAA [C3U U8G A54U U58G C83U], the nonsense suppression was ≤ 0.026.

For the variant CUUUCGGUAGCCAAGUUGGUUUAAGGCGCAAGACUUUAAUUUAUCACUACGAAAUCCUGAGAUCGGGCAUUCAACUCGCCCCCGAGAGAUUUUUUCCUCGAGCAA [C3U U57C G69A G73A G85A], the nonsense suppression is ≤ 0.026.

On to CUUUCGGUAGCCAAGUUGGUUUAAGGCGCAAGACUUUAAUUUAUCACUACGAAAUCUCGAGAUCGGGCGUUCGACUCGCCCCCGGGAGAUUUUUUCCUCGAGCAA [C3U U58C], for which the nonsense suppression was determined as 0.202.

Regarding CUUUCGGUAGCCAAGUUGGUUUAAGGCGCAAGACUUUAAUUUAUCACUACGAAAUCUUGAGAUCGGGCGUUCGAUUCGCCCCCGGGAGAUUUUUUCCUCGAGCAA [C3U C75U], the nonsense suppression turned out to be 0.539.
